Data as given in ChEMBL document CHEMBL5724801, “EUbOPEN Chemogenomics Library - Multiplex” (2024).
Values joined by “and” are separate entries in the source; they are usually repeats but may differ in a detail not shown here. Equal entries are not always repeated.

Test system: U2OS
Assay: Multiplex assay against U2OS
Format: toxicity, cell-based
Details: human
Outline: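 Live cells were stained at seeding with Hoechst33342, BioTracker Green Microtubule Cytoskeleton Dye, MitoTracker Red and Annexin V Alexa Fluor 680. Following compound addition, they were imaged on a CQ1 microscope at 37°C and 5% CO2 and gated by CellPathfinder machine learning into Hoechst high-intensity objects or normal cells, with normal cells split into healthy, pyknosed or fragmented nuclei and pyknosed cells into mitotic or apoptotic. Tubulin, mitochondrial-mass and membrane-permeability phenotypes are per cents of healthy-nucleus cells.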

[1] = 12 h, 1 µM, compound concentration 1 uM
[2] = 12 h, 10 µM, compound concentration 10 uM
[3] = 24 h, 1 µM, compound concentration 1 uM
[4] = 24 h, 10 µM, compound concentration 10 uM
[5] = 48 h, 1 µM, compound concentration 1 uM
[6] = 48 h, 10 µM, compound concentration 10 uM

CC(C)(O)c1cnc(N2C[C@@]3(CCC[C@](C)(Cn4cnc5ccc(C#N)cc54)C3)OC2=O)cn1 [GSK2798745]
Population Apoptotic (%) [1]: 63.64% and 30.77% | Population Fragmented Nuclei (%) [1]: 3.45% and 3.94% | Population Healthy Nuclei (%) [1]: 87.8% and 85.83% | Population Hoechst High Intensity Objects (%) [1]: 0% | Population Membrane Permeable-Phenotype (%) [1]: 0.6% and 4.59% | Population Mitochondria Different-Phenotype (%) [1]: 0.3% and 10.09% | Population Mitotic Cells (%) [1]: 36.36% and 69.23% | Population Normal (%) [1]: 100% | Population Pyknosed Nuclei (%) [1]: 8.75% and 10.24% | Population Tubulin-Different-Phenotype (%) [1]: 1.51% and 0% | Total Cell Count [1]: 377 and 127 | Population Apoptotic (%) [2]: 39.02% and 48.39% | Population Fragmented Nuclei (%) [2]: 1.62% and 2.98% | Population Healthy Nuclei (%) [2]: 87.33% and 78.57% | Population Hoechst High Intensity Objects (%) [2]: 0% | Population Membrane Permeable-Phenotype (%) [2]: 2.16% and 6.06% | Population Mitotic Cells (%) [2]: 60.98% and 51.61% | Population Normal (%) [2]: 100% | Population Pyknosed Nuclei (%) [2]: 11.05% and 18.45% | Population Tubulin-Different-Phenotype (%) [2]: 3.7% and 1.52% | Total Cell Count [2]: 371 and 168 | Population Apoptotic (%) [3]: 40.48% and 23.53% | Population Fragmented Nuclei (%) [3]: 1.65% and 5.56% | Population Healthy Nuclei (%) [3]: 89.67% and 83.95% | Population Hoechst High Intensity Objects (%) [3]: 0% | Population Membrane Permeable-Phenotype (%) [3]: 0.23% and 2.94% | Population Mitochondria Different-Phenotype (%) [3]: 0.23% and 2.94% | Population Mitotic Cells (%) [3]: 59.52% and 76.47% | Population Normal (%) [3]: 100% | Population Pyknosed Nuclei (%) [3]: 8.68% and 10.49% | Population Tubulin-Different-Phenotype (%) [3]: 0.69% and 0% | Total Cell Count [3]: 484 and 162 | Population Apoptotic (%) [4]: 44% and 37.5% | Population Fragmented Nuclei (%) [4]: 1.39% and 4.31% | Population Healthy Nuclei (%) [4]: 88.71% and 84.21% | Population Hoechst High Intensity Objects (%) [4]: 0.2% and 0% | Population Membrane Permeable-Phenotype (%) [4]: 1.34% and 6.25% | Population Mitochondria Different-Phenotype (%) [4]: 0.67% and 8.52% | Population Mitotic Cells (%) [4]: 56% and 62.5% | Population Normal (%) [4]: 99.8% and 100% | Population Pyknosed Nuclei (%) [4]: 9.9% and 11.48% | Population Tubulin-Different-Phenotype (%) [4]: 3.12% and 1.7% | Total Cell Count [4]: 506 and 209 | Population Apoptotic (%) [5]: 34.95% and 33.33% | Population Fragmented Nuclei (%) [5]: 3.43% and 2.22% | Population Healthy Nuclei (%) [5]: 85.16% and 84.44% | Population Hoechst High Intensity Objects (%) [5]: 0% | Population Membrane Permeable-Phenotype (%) [5]: 1.17% and 3.07% | Population Mitochondria Different-Phenotype (%) [5]: 0.13% and 4.82% | Population Mitotic Cells (%) [5]: 65.05% and 66.67% | Population Normal (%) [5]: 100% | Population Pyknosed Nuclei (%) [5]: 11.41% and 13.33% | Population Tubulin-Different-Phenotype (%) [5]: 0.52% and 1.32% | Population Apoptotic (%) [6]: 52.17% and 44.9% | Population Fragmented Nuclei (%) [6]: 2.1% and 0.91% | Population Healthy Nuclei (%) [6]: 87.73% and 84.29% | Population Hoechst High Intensity Objects (%) [6]: 0% | Population Membrane Permeable-Phenotype (%) [6]: 1.26% and 1.79% | Population Mitochondria Different-Phenotype (%) [6]: 0.5% and 9.68% | Population Mitotic Cells (%) [6]: 47.83% and 55.1% | Population Normal (%) [6]: 100% | Population Pyknosed Nuclei (%) [6]: 10.17% and 14.8% | Population Tubulin-Different-Phenotype (%) [6]: 3.65% and 0.36% | Total Cell Count [6]: 905 and 331

O=C(NCCN1CCC(n2c(=O)[nH]c3cc(Cl)ccc32)CC1)c1ccc(F)cc1 [HALOPEMIDE]
Population Apoptotic (%) [1]: 95% and 50% | Population Fragmented Nuclei (%) [1]: 24% and 13% | Population Healthy Nuclei (%) [1]: 65% and 79% | Population Hoechst High Intensity Objects (%) [1]: 1% and 0% | Population Membrane Permeable-Phenotype (%) [1]: 6% and 7% | Population Mitochondria Different-Phenotype (%) [1]: 1% and 2% | Population Normal (%) [1]: 98% and 100% | Population Pyknosed Nuclei (%) [1]: 10% and 7% | Population Tubulin-Different-Phenotype (%) [1]: 2% and 3% | Total Cell Count [1]: 209 and 105 | Population Apoptotic (%) [2]: 68% and 61% | Population Fragmented Nuclei (%) [2]: 19% and 12% | Population Healthy Nuclei (%) [2]: 65% and 78% | Population Hoechst High Intensity Objects (%) [2]: 4% and 1% | Population Membrane Permeable-Phenotype (%) [2]: 23% and 26% | Population Mitochondria Different-Phenotype (%) [2]: 11% and 32% | Population Mitotic Cells (%) [2]: 31% and 38% | Population Normal (%) [2]: 95% and 98% | Population Pyknosed Nuclei (%) [2]: 15% and 8% | Population Tubulin-Different-Phenotype (%) [2]: 15% and 27% | Total Cell Count [2]: 244 and 152 | Population Apoptotic (%) [3]: 91% and 81% | Population Fragmented Nuclei (%) [3]: 22% and 15% | Population Healthy Nuclei (%) [3]: 68% and 72% | Population Hoechst High Intensity Objects (%) [3]: 1% and 0% | Population Membrane Permeable-Phenotype (%) [3]: 6% and 10% | Population Mitochondria Different-Phenotype (%) [3]: 1% and 3% | Population Mitotic Cells (%) [3]: 8% and 18% | Population Normal (%) [3]: 98% and 99% | Population Pyknosed Nuclei (%) [3]: 9% and 12% | Population Tubulin-Different-Phenotype (%) [3]: 1% and 8% | Total Cell Count [3]: 241 and 132 | Population Apoptotic (%) [4]: 75% and 63% | Population Fragmented Nuclei (%) [4]: 17% and 16% | Population Healthy Nuclei (%) [4]: 64% and 71% | Population Hoechst High Intensity Objects (%) [4]: 2% and 3% | Population Membrane Permeable-Phenotype (%) [4]: 15% and 26% | Population Mitochondria Different-Phenotype (%) [4]: 10% and 23% | Population Mitotic Cells (%) [4]: 25% and 36% | Population Normal (%) [4]: 97% and 96% | Population Pyknosed Nuclei (%) [4]: 18% and 12% | Population Tubulin-Different-Phenotype (%) [4]: 7% and 21% | Total Cell Count [4]: 271 and 159 | Population Apoptotic (%) [5]: 68% and 95% | Population Fragmented Nuclei (%) [5]: 16% and 17% | Population Healthy Nuclei (%) [5]: 75% and 69% | Population Hoechst High Intensity Objects (%) [5]: 2% and 1% | Population Membrane Permeable-Phenotype (%) [5]: 4% and 9% | Population Mitochondria Different-Phenotype (%) [5]: 2% and 5% | Population Normal (%) [5]: 97% and 98% | Population Pyknosed Nuclei (%) [5]: 7% and 12% | Population Tubulin-Different-Phenotype (%) [5]: 2% and 6% | Total Cell Count [5]: 337 and 187 | Population Apoptotic (%) [6]: 81% and 77% | Population Fragmented Nuclei (%) [6]: 15% and 13% | Population Healthy Nuclei (%) [6]: 69% and 67% | Population Hoechst High Intensity Objects (%) [6]: 3% and 6% | Population Membrane Permeable-Phenotype (%) [6]: 10% and 16% | Population Mitochondria Different-Phenotype (%) [6]: 5% and 12% | Population Mitotic Cells (%) [6]: 18% and 22% | Population Normal (%) [6]: 96% and 93% | Population Pyknosed Nuclei (%) [6]: 14% and 18% | Population Tubulin-Different-Phenotype (%) [6]: 5% and 6% | Total Cell Count [6]: 382 and 197

COc1ccc2[nH]c(I)c(CCNC(C)=O)c2c1 [IODOMELATONIN]
Population Apoptotic (%) [1]: 68% and 37% | Population Fragmented Nuclei (%) [1]: 19% and 11% | Population Healthy Nuclei (%) [1]: 74% and 83% | Population Hoechst High Intensity Objects (%) [1]: 2% and 0% | Population Membrane Permeable-Phenotype (%) [1]: 4% and 5% | Population Mitochondria Different-Phenotype (%) [1]: 3% and 1% | Population Mitotic Cells (%) [1]: 31% and 62% | Population Normal (%) [1]: 97% and 99% | Population Pyknosed Nuclei (%) [1]: 5% | Population Tubulin-Different-Phenotype (%) [1]: 1% and 2% | Total Cell Count [1]: 282 and 156 | Population Apoptotic (%) [2]: 77% and 80% | Population Fragmented Nuclei (%) [2]: 25% and 41% | Population Healthy Nuclei (%) [2]: 64% and 54% | Population Hoechst High Intensity Objects (%) [2]: 3% and 0% | Population Membrane Permeable-Phenotype (%) [2]: 2% and 10% | Population Mitochondria Different-Phenotype (%) [2]: 1% and 6% | Population Mitotic Cells (%) [2]: 22% and 20% | Population Normal (%) [2]: 96% and 99% | Population Pyknosed Nuclei (%) [2]: 9% and 3% | Population Tubulin-Different-Phenotype (%) [2]: 1% and 2% | Total Cell Count [2]: 231 and 134 | Population Apoptotic (%) [3]: 86% and 80% | Population Fragmented Nuclei (%) [3]: 16% and 15% | Population Healthy Nuclei (%) [3]: 75% and 78% | Population Hoechst High Intensity Objects (%) [3]: 1% | Population Membrane Permeable-Phenotype (%) [3]: 3% and 8% | Population Mitochondria Different-Phenotype (%) [3]: 1% and 0% | Population Mitotic Cells (%) [3]: 13% and 20% | Population Normal (%) [3]: 98% | Population Pyknosed Nuclei (%) [3]: 8% and 5% | Population Tubulin-Different-Phenotype (%) [3]: 2% | Total Cell Count [3]: 354 and 179 | Population Apoptotic (%) [4]: 95% and 88% | Population Fragmented Nuclei (%) [4]: 25% and 34% | Population Healthy Nuclei (%) [4]: 66% and 59% | Population Hoechst High Intensity Objects (%) [4]: 1% | Population Membrane Permeable-Phenotype (%) [4]: 4% and 7% | Population Mitochondria Different-Phenotype (%) [4]: 1% and 5% | Population Mitotic Cells (%) [4]: 4% and 11% | Population Normal (%) [4]: 98% | Population Pyknosed Nuclei (%) [4]: 8% and 5% | Population Tubulin-Different-Phenotype (%) [4]: 1% and 2% | Total Cell Count [4]: 273 and 153 | Population Apoptotic (%) [5]: 92% and 86% | Population Fragmented Nuclei (%) [5]: 12% and 13% | Population Healthy Nuclei (%) [5]: 79% and 81% | Population Hoechst High Intensity Objects (%) [5]: 1% | Population Membrane Permeable-Phenotype (%) [5]: 5% and 4% | Population Mitochondria Different-Phenotype (%) [5]: 2% | Population Mitotic Cells (%) [5]: 7% and 13% | Population Normal (%) [5]: 98% | Population Pyknosed Nuclei (%) [5]: 7% and 5% | Population Tubulin-Different-Phenotype (%) [5]: 3% | Total Cell Count [5]: 509 and 284 | Population Apoptotic (%) [6]: 97% and 100% | Population Fragmented Nuclei (%) [6]: 21% and 29% | Population Healthy Nuclei (%) [6]: 68% and 65% | Population Hoechst High Intensity Objects (%) [6]: 2% and 0% | Population Membrane Permeable-Phenotype (%) [6]: 5% and 7% | Population Mitochondria Different-Phenotype (%) [6]: 0% and 5% | Population Mitotic Cells (%) [6]: 2% and 0% | Population Normal (%) [6]: 97% and 99% | Population Pyknosed Nuclei (%) [6]: 9% and 5% | Population Tubulin-Different-Phenotype (%) [6]: 2% and 4% | Total Cell Count [6]: 373 and 209
